# Experimental data as given in ChEMBL document CHEMBL1122619, “Synthesis and antiarrhythmic and parasympatholytic properties of substituted phenols. 2. Amides” (J Med Chem, 1984).
# Calls of active or inactive are those of the source. No cut-off for these calls is given here.
# Experiments:
# Canis familiaris [1] = experiment: Evaluated for ouabain-induced arrhythmia in anesthetized adult male mongrel dogs. Administered intravenously.; type: functional, Canis lupus familiaris
# Method in brief: (§1)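 Adult male mongrel dogs (10–17 kg) anesthetized with pentobarbital (30 mg/kg iv) and intubated with spontaneous respiration. ECG lead II recorded. Ouabain given iv as boluses: 40 μg/kg, then 20 μg/kg at 30 min, then 10 μg/kg every 15 min until a stable ventricular arrhythmia (>95% ectopic ventricular complexes). Test drug given iv, doses calculated as free base.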
# Cavia porcellus [2] = species: Cavia porcellus; experiment: Anticholinergic activity is assessed in guinea pig ileum at 50 uM; type: functional; settings: read-out: pA2 (converted)
# Method in brief: (§2)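 Isolated guinea pig ileum contracted with methacholine. Tissue washed between increasing methacholine concentrations. A single antagonist dose was given 15 min before each methacholine concentration. Methacholine EC50 (50% of maximal response) was found per muscle with and without antagonist. pA2 = −log KB, where KB = [antagonist]/((EC50 with/EC50 without) − 1). Doses calculated as free base.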
# Cavia porcellus [3] = species: Cavia porcellus; experiment: Parasympatholytic activity was assessed from the ability to inhibit electrically stimulated contraction of isolated guinea pig ileum at 4 mg/L of base; type: functional
# Method in brief: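 Electrically stimulated isolated guinea pig ileum, in which tension arises from stimulated acetylcholine release from postganglionic parasympathetic nerve terminals. After about 60 min equilibration, contractile tension was measured just before and during the steady-state response to test drug at 4 mg/L, calculated as free base.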
# Cavia porcellus [4] = species: Cavia porcellus; experiment: Anticholinergic activity is assessed in guinea pig ileum at 10 uM; type: functional; settings: read-out: pA2 (converted); method in brief: as §2
# Cavia porcellus [5] = species: Cavia porcellus; experiment: Anticholinergic activity is assessed in guinea pig ileum at 30 uM; type: functional, organism-based; settings: read-out: pA2 (converted); method in brief: as §2
# Canis familiaris [6] = experiment: Compound was evaluated for ouabain-induced arrhythmia in anesthetized adult male mongrel dogs. Both ouabain and compound are administered intravenously; NA means not effective; type: functional, organism-based; settings: Canis lupus familiaris; method in brief: as §1
# Cavia porcellus [7] = species: Cavia porcellus; experiment: Anticholinergic activity is assessed in guinea pig ileum at 30 uM; settings: read-out: pA2 (converted)
# Canis familiaris [8] = experiment: Compound was evaluated for ouabain-induced arrhythmia in anesthetized adult male mongrel dogs. Both ouabain and compound are administered intravenously; NA = inactive up to 30 mg/kg; type: functional, organism-based; design: dose 30 mg/kg; settings: Canis lupus familiaris; method in brief: as §1
SMILES,Dose (Canis familiaris [1]) [mg/kg],Inhibition (Cavia porcellus [3]) [%],also measured
Cc1ccc(C(=O)Nc2cc(CN3CCCC3)c(O)c(CN3CCCC3)c2)s1,4.3,–,–
Cl.Cl.O=C(NCc1cc(CN2CCCC2)c(O)c(CN2CCCC2)c1)c1ccccc1Cl,2.5,19,Kb (Cavia porcellus [2]): 12 µM
Cc1ccc(C(=O)Nc2cc(CN3CCCC3)c(O)c(CN3CCCC3)c2)cc1,3,22,–
Oc1c(CN2CCCC2)cc(Nc2ncnc3ccccc23)cc1CN1CCCC1 [CHANGROLIN],5.5,43,–
Cl.Cl.O=C(Nc1cc(CN2CCCC2)c(O)c(CN2CCCC2)c1)c1ccccc1C(F)(F)F,6.5,0,Kb (Cavia porcellus [2]): 17.4 µM
Cc1cccc(C(=O)Nc2cc(CN3CCCC3)c(O)c(CN3CCCC3)c2)c1.Cl.Cl,5.2,32,–
Cl.Cl.O=C(NCc1cc(CN2CCCC2)c(O)c(CN2CCCC2)c1)c1cccc(C(F)(F)F)c1,5.5,72,–
Cl.Cl.O=C(NCc1cc(CN2CCCC2)c(O)c(CN2CCCC2)c1)c1ccc(C(F)(F)F)cc1,4.5,50,–
Cl.Cl.O=C(Nc1cc(CN2CCCC2)c(O)c(CN2CCCC2)c1)c1cccc(Cl)c1,3.8,37,–
Nc1ccc(C(=O)Nc2cc(CN3CCCC3)c(O)c(CN3CCCC3)c2)cc1,4.5,0,–
C=C[C@H]1CN2CC[C@H]1C[C@@H]2[C@@H](O)c1ccnc2ccc(OC)cc12 [QUINIDINE],10.5,62,Kb (Cavia porcellus [4]): 1000 nM
Cl.O=C(Nc1cc(CN2CCCC2)c(O)c(CN2CCCC2)c1)c1cccc(C(F)(F)F)c1,2.3,62,–
Cl.Cl.O=C(NCc1cc(CN2CCCC2)c(O)c(CN2CCCC2)c1)c1ccc(Cl)cc1,3.7,56,–
Cl.Cl.O=C(NCc1cc(CN2CCCC2)c(O)c(CN2CCCC2)c1)c1ccccc1C(F)(F)F,1.9,8,–
Cc1ccsc1C(=O)Nc1cc(CN2CCCC2)c(O)c(CN2CCCC2)c1,1.6,–,–
O=C(NCc1cc(CN2CCCC2)c(O)c(CN2CCCC2)c1)c1ccccc1,3,34,–
O=C(Nc1cc(CN2CCCC2)c(O)c(CN2CCCC2)c1)c1ccc(Cl)cc1,1.5,49,–

SMILES,Dose (Canis familiaris [1]) [mg/kg],Inhibition (Cavia porcellus [3]) [%],also measured
O=C(Nc1cc(CN2CCCC2)c(O)c(CN2CCCC2)c1)c1cccs1,2,44,Kb (Cavia porcellus [5]): 15.8 µM
O=C(Nc1cc(CN2CCCC2)c(O)c(CN2CCCC2)c1)c1ccccc1Cl,5,0,Kb (Cavia porcellus [2]): 7.59 µM
CCN(CC)CCNC(=O)c1ccc(N)cc1 [PROCAINAMIDE],29,0,–
Cl.Cl.O=C(NCc1cc(CN2CCCC2)c(O)c(CN2CCCC2)c1)c1cccc(Cl)c1,9,78,–
O=C(Nc1cc(CN2CCCC2)c(O)c(CN2CCCC2)c1)c1ccc(C(F)(F)F)cc1,5.3,42,–
O=C(Cc1cccs1)Nc1cc(CN2CCCC2)c(O)c(CN2CCCC2)c1,–,13,DOSE (Canis familiaris [6]): Not effective
Cl.Cl.O=C(Nc1cc(CN2CCCC2)c(O)c(CN2CCCC2)c1)c1c(Cl)cccc1Cl,4.6,14,Kb (Cavia porcellus [2]): 4.68 µM
Cc1ccccc1C(=O)Nc1cc(CN2CCCC2)c(O)c(CN2CCCC2)c1.Cl.Cl,2.7,9,Kb (Cavia porcellus [5]): 19.5 µM
CC(C)N(CCC(C(N)=O)(c1ccccc1)c1ccccn1)C(C)C (stereo not given) [DISOPYRAMIDE],4.4,81,Kb (Cavia porcellus [7]): 0.363 µM
O=C(Nc1cc(CN2CCCC2)c(O)c(CN2CCCC2)c1)c1cc(Br)sc1Br,4.3,–,–
COc1cc(C(=O)Nc2cc(CN3CCCC3)c(O)c(CN3CCCC3)c2)cc(OC)c1OC.Cl.Cl,–,6,DOSE (Canis familiaris [8]): inactive
COc1ccccc1C(=O)Nc1cc(CN2CCCC2)c(O)c(CN2CCCC2)c1.Cl.Cl,3,31,–
O=C(Nc1cc(CN2CCCC2)c(O)c(CN2CCCC2)c1)c1ccccc1,3.4,30,Kb (Cavia porcellus [7]): 10 µM
Cl.Cl.O=C(Nc1cc(CN2CCCC2)c(O)c(CN2CCCC2)c1)c1ccc(Cl)cc1Cl,–,11,DOSE (Canis familiaris [6]): Not effective
O=C(Nc1cc(CN2CCCC2)c(O)c(CN2CCCC2)c1)c1ccc([N+](=O)[O-])cc1,11,24,–
Cc1cccc(C)c1C(=O)Nc1cc(CN2CCCC2)c(O)c(CN2CCCC2)c1.Cl.Cl,3.2,15,Kb (Cavia porcellus [2]): 5.5 µM
COc1ccc(C(=O)Nc2cc(CN3CCCC3)c(O)c(CN3CCCC3)c2)cc1,7.3,24,–
